Assay results gathered from unrelated publications.
Lines come from different studies, so protocols differ.
Target: Serine/threonine-protein kinase Nek7 (NEK7, Homo sapiens, UniProt Q8TDX7)

| Structure (SMILES) | read-out | mode | technique | concentration | quantity | value |
| --- | --- | --- | --- | --- | --- | --- |
| COc1cc(Nc2ncc(F)c(Nc3ccc4c(n3)NC(=O)C(C)(C)O4)n2)cc(OC)c1OC | binding | – | competition with immobilised ligand | 10 µM | inhibition | 100% |
| Cn1cncc1[C@](O)(COc1ccc(C#N)cc1-c1ccc(OC(F)(F)F)cc1)c1ccc(C#N)cc1 | cell-free assay | – | competition with immobilised ligand | 1 µM | remaining binding | 46% |
| Cn1cc(-c2cccc(N3CCc4c(sc5c4CC(C)(C)C5)C3=O)c2CO)cc(Nc2ccncn2)c1=O | enzyme activity | inhibitor | – | 1 µM | inhibition | 1% |
| CC(C)(C)c1cc(C=C(C#N)C#N)cc(Br)c1O | enzyme activity | inhibitor | – | 0.5 µM | remaining activity | 89.5% |
| Nc1ncc(-c2nc(N3CCOCC3)nc(N3CCOCC3)n2)c(C(F)F)n1 | binding | – | competition with immobilised ligand | 10 µM | remaining binding | 70% |
| N#CC1(c2ccccn2)CCN(Cc2cc(C(=O)O)c(=O)n3ccccc23)CC1 | cell-free assay | – | competition with immobilised ligand | 1 µM | remaining binding | 100% |
| Cc1nn(C)cc1-c1nc2c(N3CCN(Cc4ccc(Cl)cc4)CC3)c(Cl)cnc2[nH]1 | binding | – | competition with immobilised ligand | 1 µM | remaining binding | 100% |
| COc1ncccc1-c1cnn2ccc(N3CCN(C(=O)OC(C)C)CC3)nc12 | binding | – | competition with immobilised ligand | 1 µM | remaining binding | 100% |
| O=c1[nH]c2ccccc2n1C1CCN(Cc2ccc(-c3[nH]c4cc5ncnc5cc4nc3-c3ccccc3)cc2)CC1 | cell-free assay | – | – | 0.5 µM | remaining signal | 99.6% |
| Cn1cc(-c2cc(F)cc(N3CCn4c(cc5c4CCCC5)C3=O)c2CO)cc(Nc2ccc(N3CCN(C4COC4)CC3)cn2)c1=O | enzyme activity | inhibitor | – | 0.1 µM | inhibition | 10% |
